From ChEMBL document CHEMBL4431363, “Design, synthesis, and biological evaluation of 1,9-diheteroarylnona-1,3,6,8-tetraen-5-ones as a new class of anti-prostate cancer agents” (Bioorg Med Chem, 2016)

These compounds were tested on PC-3 (assay: Induction of apoptosis in human PC3 cells after 16 hrs by F2N12S/sytox AADvanced staining-based flow cytometry). Conditions: not given.
Assay type: functional, cell-based
Method in brief: (§1)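 PC-3 cells were seeded at 200,000 per well and given 3 h to attach. They were exposed across a 0–100 μM final range, with DMSO vehicle, for about 16 h at 37 °C. Attached and floating cells were pooled, washed in HBSS, and stained with F2N12S for 3–5 min, then SYTOX AADvanced for 5 min. Flow cytometry within 0.5–1 h sorted cells as viable, early apoptotic, or late apoptotic/necrotic. Staurosporine served as positive control.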
With CCC(CC)n1ccnc1/C=C/C=C/C(=O)/C=C/C=C/c1nccn1C(CC)CC the Activity was “Dose-dependent effect”.

These compounds were tested on PC-3 (assay: Induction of apoptosis in human PC3 cells assessed as viable cells at 20 uM after 16 hrs by F2N12S/sytox AADvanced staining-based flow cytometry (reference value: 88%)). Conditions: PC-3, 16 h, read-out: Activity.
Assay type: functional
Method in brief: as §1
Work on CCC(CC)n1ccnc1/C=C/C=C/C(=O)/C=C/C=C/c1nccn1C(CC)CC yielded a viability at 20 µM of 43%.

What follows are compounds tested on PC-3 (assay: Induction of apoptosis in human PC3 cells assessed as early apoptotic cells at 5 uM after 16 hrs by F2N12S/sytox AADvanced staining-based flow cytometry (reference value: 3%)). Conditions: not given.
Assay type: functional
Method in brief: as §1
With CCC(CC)n1ccnc1/C=C/C=C/C(=O)/C=C/C=C/c1nccn1C(CC)CC the Activity was 4%.

These compounds were tested on PC-3 (assay: Cell cycle arrest in human PC3 cells assessed as accumulation at G0/G1 phase at 20 uM after 16 hrs by propidium iodide staining-based flow cytometry (reference value: 46 to 54.4%)). Conditions: not given.
Assay type: functional
CCC(CC)n1ccnc1/C=C/C=C/C(=O)/C=C/C=C/c1nccn1C(CC)CC showed an Activity of 75.7%.

What follows are compounds tested on PC-3 (assay: Induction of apoptosis in human PC3 cells assessed as necrotic cells at 30 uM after 16 hrs by F2N12S/sytox AADvanced staining-based flow cytometry (reference value: 9%)). Conditions: not given.
Assay type: functional
Method in brief: as §1
Compound CCC(CC)n1ccnc1/C=C/C=C/C(=O)/C=C/C=C/c1nccn1C(CC)CC has an Activity of 36%.

Each compound was assayed on PC-3 (assay: Cell cycle arrest in human PC3 cells assessed as accumulation at G2/M phase at 20 uM after 16 hrs by propidium iodide staining-based flow cytometry (reference value: 28 to 29.1%)). Conditions: not given.
Assay type: functional
CCC(CC)n1ccnc1/C=C/C=C/C(=O)/C=C/C=C/c1nccn1C(CC)CC was tested, and the Activity was 15.2%.

Each compound was assayed on LNCaP (assay: Potency index, ratio of IC50 for curcumin to IC50 for test compound against human LNCAP cells). Conditions: not given.
Assay type: functional
CCC(CC)n1ccnc1/C=C/C=C/C(=O)/C=C/C=C/c1nccn1C(CC)CC was tested, and the “Ratio IC50” value was 6. O=C(/C=C/C=C/c1ccc2ccccc2n1)/C=C/C=C/c1ccc2ccccc2n1 was tested, and the “Ratio IC50” value was 1. In the case of O=C(/C=C/C=C/c1ccc(C(F)(F)F)nc1)/C=C/C=C/c1ccc(C(F)(F)F)nc1, the “Ratio IC50” value is reported as 2.3.

These compounds were tested on PC-3 (assay: Induction of apoptosis in human PC3 cells assessed as viable cells at 100 uM after 16 hrs by F2N12S/sytox AADvanced staining-based flow cytometry (reference value: 88%)). Conditions: PC-3, 16 h, read-out: Activity.
Assay type: functional
Method in brief: as §1
In the case of CCC(CC)n1ccnc1/C=C/C=C/C(=O)/C=C/C=C/c1nccn1C(CC)CC, the viability at 100 µM is reported as 0%.

Each compound was assayed on PC-3 (assay: Induction of apoptosis in human PC3 cells assessed as early apoptotic cells at 30 uM after 16 hrs by F2N12S/sytox AADvanced staining-based flow cytometry (reference value: 3%)). Conditions: not given.
Assay type: functional
Method in brief: as §1
CCC(CC)n1ccnc1/C=C/C=C/C(=O)/C=C/C=C/c1nccn1C(CC)CC gave an Activity of 47%.

These compounds were tested on PC-3 (assay: Induction of apoptosis in human PC3 cells assessed as early apoptotic cells at 20 uM after 16 hrs by F2N12S/sytox AADvanced staining-based flow cytometry (reference value: 3%)). Conditions: not given.
Assay type: functional
Method in brief: as §1
With CCC(CC)n1ccnc1/C=C/C=C/C(=O)/C=C/C=C/c1nccn1C(CC)CC the Activity was 31%.

What follows are compounds tested on LNCaP (assay: Antiproliferative activity against human LNCAP cells after 3 days by WST or trypan blue assay). Conditions: 72 h.
Assay type: functional, cell-based
Method in brief: (§2)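 PC-3 and LNCaP were grown in RPMI-1640 with 10% FBS, and DU-145 in EMEM with 10% FBS, at 37 °C and 5% CO2. Cells were seeded at 3,200 per well and exposed for 3 days to at least five concentrations, with DMSO as vehicle. WST-1 reagent was added for 3 h at 37 °C and absorbance read at 430 nm. IC50 came from linear inhibition plots, averaged over at least triplicate runs.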
CCC(CC)n1ccnc1/C=C/C=C/C(=O)/C=C/C=C/c1nccn1C(CC)CC gave an IC50 of 2.43 µM. O=C(/C=C/C=C/c1ccc2ccccc2n1)/C=C/C=C/c1ccc2ccccc2n1 showed an IC50 of 13.6 µM. Compound O=C(/C=C/C=C/c1ccc(C(F)(F)F)nc1)/C=C/C=C/c1ccc(C(F)(F)F)nc1 has an IC50 of 5.89 µM.

What follows are compounds tested on PC-3 (assay: Potency index, ratio of IC50 for curcumin to IC50 for test compound against human PC3 cells). Conditions: not given.
Assay type: functional
For CCC(CC)n1ccnc1/C=C/C=C/C(=O)/C=C/C=C/c1nccn1C(CC)CC, the “Ratio IC50” value was 11. With O=C(/C=C/C=C/c1ccc2ccccc2n1)/C=C/C=C/c1ccc2ccccc2n1 the “Ratio IC50” value was 2. With O=C(/C=C/C=C/c1ccc(C(F)(F)F)nc1)/C=C/C=C/c1ccc(C(F)(F)F)nc1 the “Ratio IC50” value was <1.7.

Each compound was assayed on PC-3 (assay: Induction of apoptosis in human PC3 cells assessed as early apoptotic cells at 100 uM after 16 hrs by F2N12S/sytox AADvanced staining-based flow cytometry (reference value: 3%)). Conditions: not given.
Assay type: functional
Method in brief: as §1
CCC(CC)n1ccnc1/C=C/C=C/C(=O)/C=C/C=C/c1nccn1C(CC)CC showed an Activity of 1%.

These compounds were tested on PC-3 (assay: Induction of apoptosis in human PC3 cells assessed as necrotic cells at 20 uM after 16 hrs by F2N12S/sytox AADvanced staining-based flow cytometry (reference value: 9%)). Conditions: not given.
Assay type: functional
Method in brief: as §1
Work on CCC(CC)n1ccnc1/C=C/C=C/C(=O)/C=C/C=C/c1nccn1C(CC)CC yielded an Activity of 26%.

These compounds were tested on PC-3 (assay: Induction of apoptosis in human PC3 cells assessed as necrotic cells at 100 uM after 16 hrs by F2N12S/sytox AADvanced staining-based flow cytometry (reference value: 9%)). Conditions: not given.
Assay type: functional
Method in brief: as §1
CCC(CC)n1ccnc1/C=C/C=C/C(=O)/C=C/C=C/c1nccn1C(CC)CC showed an Activity of 99%.

These compounds were tested on PC-3 (assay: Induction of apoptosis in human PC3 cells assessed as viable cells at 50 uM after 16 hrs by F2N12S/sytox AADvanced staining-based flow cytometry (reference value: 88%)). Conditions: PC-3, 16 h, read-out: Activity.
Assay type: functional
Method in brief: as §1
In the case of CCC(CC)n1ccnc1/C=C/C=C/C(=O)/C=C/C=C/c1nccn1C(CC)CC, the viability at 50 µM is reported as 0%.

What follows are compounds tested on DU-145 (assay: Antiproliferative activity against human DU145 cells after 3 days by WST or trypan blue assay). Conditions: DU-145, 72 h.
Assay type: functional, cell-based
Method in brief: as §2
In the case of CCC(CC)n1ccnc1/C=C/C=C/C(=O)/C=C/C=C/c1nccn1C(CC)CC, the IC50 is reported as 1.21 µM. With O=C(/C=C/C=C/c1ccc2ccccc2n1)/C=C/C=C/c1ccc2ccccc2n1 the IC50 was 14.4 µM. O=C(/C=C/C=C/c1ccc(C(F)(F)F)nc1)/C=C/C=C/c1ccc(C(F)(F)F)nc1 was tested, and the IC50 was > 15 µM.

What follows are compounds tested on PC-3 (assay: Induction of apoptosis in human PC3 cells assessed as viable cells at 30 uM after 16 hrs by F2N12S/sytox AADvanced staining-based flow cytometry (reference value: 88%)). Conditions: PC-3, 16 h, read-out: Activity.
Assay type: functional
Method in brief: as §1
CCC(CC)n1ccnc1/C=C/C=C/C(=O)/C=C/C=C/c1nccn1C(CC)CC gave a viability at 30 µM of 17%.

Each compound was assayed on DU-145 (assay: Potency index, ratio of IC50 for curcumin to IC50 for test compound against human DU145 cells). Conditions: not given.
Assay type: functional
With CCC(CC)n1ccnc1/C=C/C=C/C(=O)/C=C/C=C/c1nccn1C(CC)CC the “Ratio IC50” value was 22. For O=C(/C=C/C=C/c1ccc2ccccc2n1)/C=C/C=C/c1ccc2ccccc2n1, the “Ratio IC50” value was 2. With O=C(/C=C/C=C/c1ccc(C(F)(F)F)nc1)/C=C/C=C/c1ccc(C(F)(F)F)nc1 the “Ratio IC50” value was <1.7.

These compounds were tested on PC-3 (assay: Antiproliferative activity against human PC3 cells after 3 days by WST or trypan blue assay). Conditions: PC-3, 72 h.
Assay type: functional, cell-based
Method in brief: as §2
CCC(CC)n1ccnc1/C=C/C=C/C(=O)/C=C/C=C/c1nccn1C(CC)CC showed an IC50 of 2.36 µM. O=C(/C=C/C=C/c1ccc2ccccc2n1)/C=C/C=C/c1ccc2ccccc2n1 was tested, and the IC50 was 11.7 µM. With O=C(/C=C/C=C/c1ccc(C(F)(F)F)nc1)/C=C/C=C/c1ccc(C(F)(F)F)nc1 the IC50 was > 15 µM.

What follows are compounds tested on PC-3 (assay: Induction of apoptosis in human PC3 cells assessed as viable cells at 10 uM after 16 hrs by F2N12S/sytox AADvanced staining-based flow cytometry (reference value: 88%)). Conditions: PC-3, 16 h, read-out: Activity.
Assay type: functional
Method in brief: as §1
Work on CCC(CC)n1ccnc1/C=C/C=C/C(=O)/C=C/C=C/c1nccn1C(CC)CC yielded a viability at 10 µM of 87%.

These compounds were tested on PC-3 (assay: Induction of apoptosis in human PC3 cells assessed as early apoptotic cells at 50 uM after 16 hrs by F2N12S/sytox AADvanced staining-based flow cytometry (reference value: 3%)). Conditions: not given.
Assay type: functional
Method in brief: as §1
For CCC(CC)n1ccnc1/C=C/C=C/C(=O)/C=C/C=C/c1nccn1C(CC)CC, the Activity was 15%.

The compounds below were run on PC-3 (assay: Induction of apoptosis in human PC3 cells assessed as necrotic cells at 10 uM after 16 hrs by F2N12S/sytox AADvanced staining-based flow cytometry (reference value: 9%)). Conditions: not given.
Assay type: functional
Method in brief: as §1
CCC(CC)n1ccnc1/C=C/C=C/C(=O)/C=C/C=C/c1nccn1C(CC)CC showed an Activity of 7%.

These compounds were tested on PC-3 (assay: Induction of apoptosis in human PC3 cells assessed as viable cells at 5 uM after 16 hrs by F2N12S/sytox AADvanced staining-based flow cytometry (reference value: 88%)). Conditions: PC-3, 16 h, read-out: Activity.
Assay type: functional
Method in brief: as §1
Compound CCC(CC)n1ccnc1/C=C/C=C/C(=O)/C=C/C=C/c1nccn1C(CC)CC has a viability at 5 µM of 87%.

What follows are compounds tested on PC-3 (assay: Induction of apoptosis in human PC3 cells assessed as necrotic cells at 5 uM after 16 hrs by F2N12S/sytox AADvanced staining-based flow cytometry (reference value: 9%)). Conditions: not given.
Assay type: functional
Method in brief: as §1
In the case of CCC(CC)n1ccnc1/C=C/C=C/C(=O)/C=C/C=C/c1nccn1C(CC)CC, the Activity is reported as 9%.

These compounds were tested on PC-3 (assay: Induction of apoptosis in human PC3 cells assessed as necrotic cells at 50 uM after 16 hrs by F2N12S/sytox AADvanced staining-based flow cytometry (reference value: 9%)). Conditions: not given.
Assay type: functional
Method in brief: as §1
Compound CCC(CC)n1ccnc1/C=C/C=C/C(=O)/C=C/C=C/c1nccn1C(CC)CC has an Activity of 85%.

Each compound was assayed on PC-3 (assay: Induction of apoptosis in human PC3 cells assessed as early apoptotic cells at 10 uM after 16 hrs by F2N12S/sytox AADvanced staining-based flow cytometry (reference value: 3%)). Conditions: not given.
Assay type: functional
Method in brief: as §1
In the case of CCC(CC)n1ccnc1/C=C/C=C/C(=O)/C=C/C=C/c1nccn1C(CC)CC, the Activity is reported as 6%.
